The text below walks through data of ChEMBL document CHEMBL3758101, “Synthesis and biological evaluation of fluorinated 1,5-diarylpyrrole-3-alkoxyethyl ether derivatives as selective COX-2 inhibitors endowed with anti-inflammatory activity” (Eur J Med Chem, 2016).

The test system of assay [1] is Rattus norvegicus. As to the kind of experiment: Antiinflammatory activity in Sprague-Dawley rat model of carrageenan-induced paw edema assessed as paw volume at 3 mg/kg, po administered 2 hrs post carrageenan challenge measured after 90 mins by plethysmometry (reference value: 37.2 +/- 3.4 ml). In kind it is functional.
Assay [2] relates to Rattus norvegicus. Put plainly: Antihyperalgesic effect in Sprague-Dawley rat model of monosodium iodoacetate-induced osteoarthritis assessed as withdrawal threshold at 3 mg/kg, ip administered 14 days post MIA challenge measured after 90 mins by paw pressure test (reference value: 37.8 +/- 3.1 g). In kind it is functional. The method in brief:
(§1)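 Male Sprague–Dawley rats (200–250 g). MIA (2 mg/25 µL) was injected into the left tibiotarsal joint on day 0 under 2% isoflurane; controls received 25 µL saline. On day 14 compound or vehicle was given at time 0. Paw pressure threshold (g) was read with an analgesimeter using a blunt conical probe on the dorsal paw at 30, 60, 90 and 120 min. Mean ± s.e.m., 6 rats.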

Assay [3] relates to HaCaT. Put plainly: Antiproliferative activity against human HaCaT cells at 10 uM after 24 hrs by BrdU incorporation assay. In kind it is functional, cell-based. The method, boiled down: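 HaCaT human keratinocytes were grown in high-glucose DMEM with 10% FBS and 2 mM L-glutamine at 37 °C and 5% CO2 to 80% confluency. Cells were treated 24 h with compound at 1, 10 or 50 µM (final DMSO ≤0.1%). Proliferation was read by BrdU incorporation as % of DMSO control; three experiments.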
(In general: Dividing cells build labelled thymidine or BrdU into new DNA.)

The subject of assay [4] is Mus musculus. As to the kind of experiment: Antinociceptive activity in CD1 albino mouse model of acetic acid-induced visceral pain assessed as number of writhes at 3 mg/kg, po pretreated for 60 mins before acetic acid challenge measured after 5 mins (reference value: 32.5 +/- 2.4). The assay is classed as functional.
For assay [5], the system named is Rattus norvegicus. As to the kind of experiment: Antihyperalgesic effect in Sprague-Dawley rat model of monosodium iodoacetate-induced osteoarthritis assessed as withdrawal threshold at 20 mg/kg, ip administered 14 days post MIA challenge measured after 60 mins by paw pressure test (reference value: 36.1 +/- 3.5 g). The assay is classed as functional. The method, boiled down:
as §1

SMILES strings stand for the structures. Activity calls are given as the source filed them.

Regarding `Cc1c(CCOCCCF)cc(-c2ccc(S(C)(=O)=O)cc2)n1-c1ccc(F)cc1`, the Activity in assay [1] turned out to be 44.8 g; in assay [2] it was 42.4 g; in assay [4] it was 24.6; in assay [5], 54.5 g. In addition, the outcome in assay [3] was Active.
